The results in this text go back to ChEMBL document CHEMBL3425475, “Identification of indole inhibitors of human hematopoietic prostaglandin D2 synthase (hH-PGDS)” (Bioorg Med Chem Lett, 2015).

Data set [1] concerns the target T1, Hematopoietic prostaglandin D synthase (Homo sapiens, UniProt O60760). Put plainly: Inhibition human HPGDS expressed in Escherichia coli assessed as reduction in GST enzymatic activity using MCBL and glutathione incubated for 30 mins by fluorescence based assay. The method in brief:
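Compound was preincubated 30 min with enzyme at 1.5 µg/ml in 50 mM Tris, 2 mM MgCl2, 0.1% CHAPS. MCBL (0.4 mM, added solution) and glutathione were then added, and fluorescence (ex 360/em 460) was read at once and again after 30 min. Readings were normalised to DMSO wells (0%) and a control inhibitor (100%). Values are means of at least two independent experiments.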

Data set [2] deals with T1, Hematopoietic prostaglandin D synthase. In words: Binding affinity to human HPGDS expressed in Escherichia coli using 1-phenylpyrazole-4-carboxylic acid/6-(3-fluorophenyl)pyridine-3-carboxamide as reporter probe by ligand-observed 1D NMR T1rho binding assay. The essentials: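 Ligand-observed NMR displacement of reporter molecules from recombinant E. coli-expressed wild-type hH-PGDS. Active-site binding of the reporters was confirmed by competition with a known inhibitor. Kd was calculated from the extent of reporter displacement at two compound concentrations, using the experimentally determined reporter and compound concentrations in an exact mathematical expression. Values are means of at least two independent experiments.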

Data set [3] has the same target. Put plainly: Inhibition HPGDS in human MEG01 cells assessed as reduction in PGD2 production incubated for 30 mins followed by stimulation with 5 uM ionomycin for 30 mins by enzyme immunoassay method. It counts as cell-based, MEG-01. The essentials:
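MEG-01 cells were differentiated with 0.1 µM PMA for 16 h, then plated. Inhibitor was added in concentration response, 10 µM–0.15 nM, for 30 min at 37 °C, followed by 5 µM ionomycin for 30 min at 37 °C. Secreted PGD2 in the medium was quantified by PGD2-MOX EIA.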

Data set [4] can be described thus: Solubility of the compound. It counts as physicochemical.
For data set [5], the target named is T1, Hematopoietic prostaglandin D synthase. In words: Binding affinity to human HPGDS expressed in Escherichia coli by isothermal titration calorimetry. The method in brief: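 Recombinant wild-type hH-PGDS, expressed in E. coli and purified by cation exchange and gel filtration. Ligand, typically 500 µM at experimentally determined concentration, titrated in 2 µL aliquots into 30–40 µM protein. Reverse titrations (protein into ligand) used where ligand solubility was low. Values are means of at least two independent experiments.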
For orientation: In ITC the heat of successive injections is recorded.

Data set [6] has the same target. Put plainly: Inhibition fluorescein-conjugated ligand binding to human HPGDS expressed in Escherichia coli by fluorescence polarization assay. The essentials:
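Recombinant E. coli-expressed hH-PGDS. Displacement of a fluorescein-conjugated potent hH-PGDS inhibitor by compound was followed in dose-response by fluorescence polarization, excitation 470 nm and emission 530 nm. The assay was adapted from a commercial kit.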

The structures appear in SMILES notation. In brackets after ≈: the same amount, converted by molar mass.

T1 sequence (O60760 whole entry): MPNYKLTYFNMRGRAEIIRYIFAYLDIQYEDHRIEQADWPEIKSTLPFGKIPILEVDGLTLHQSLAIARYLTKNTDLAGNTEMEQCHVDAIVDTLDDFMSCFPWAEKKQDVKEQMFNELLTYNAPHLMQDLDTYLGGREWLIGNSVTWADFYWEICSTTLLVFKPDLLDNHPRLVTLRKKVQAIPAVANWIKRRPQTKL

Take `O=C(NC1CCN(CC(F)(F)F)CC1)c1ccc(Oc2ccccc2)nc1`: the IC50 (commonly the concentration at which inhibition is half-maximal) in data set [1] amounted to 31 nM. Moreover, binding in data set [2] was characterised by a dissociation constant (Kd) of 60 nM.

For `CCC(=O)Nc1cncc(-c2cccc3[nH]ccc23)c1`, the IC50 in data set [1] worked out at 32 nM. The Kd (commonly the free concentration of one partner at which half of the binding sites on the other are occupied at equilibrium, for simple one-to-one binding) in data set [2] is 60 nM.

As to `c1ccc(-c2ncc(-c3cc[nH]n3)s2)cc1`, the 50% inhibitory concentration (IC50) in data set [1] came out at 23 nM. For the same molecule, the EC50 (as a rule, the concentration that produces a half-maximal response) in data set [3] was found to be 110 nM. Further, the solubility (in general, the concentration that dissolves in the medium under given conditions) in data set [4] stood at 1.4 µM (≈ 0.318 µg/mL). In addition, the values for the Kd in data set [5] and in data set [2] were 300 nM and 51 nM, respectively.

`NC(=O)c1ccc(-c2cccc(F)c2)nc1`: the affinity in data set [5], expressed as Kd, was 800 nM.

Regarding `COc1cccc(-c2ccc(C(=O)NC3CCN(CC(F)(F)F)CC3)cn2)c1`, the 50% inhibitory concentration (IC50) in data set [1] was determined as 60 nM; in data set [6], 210 nM. In addition, the EC50 in data set [3] was found to be 130 nM. In data set [4], this molecule had a solubility of 4.2 µM (≈ 1.65 µg/mL). For the same molecule, the figures for the Kd in data set [5] and in data set [2] were 12 nM and 44 nM, respectively.

For `CN(C)CCCC(=O)Nc1cncc(-c2cccc3[nH]ccc23)c1`, the IC50 in data set [1] came out at 180 nM; in data set [6], 820 nM. Besides, the concentration in solution in data set [4] (solubility) came to 84 µM (≈ 27.1 µg/mL). For the same molecule, the Kd in data set [2] was determined as 570 nM.

As for `O=C(O)c1cnn(-c2ccccc2)c1`, the dissociation constant (Kd) in data set [5] was determined as 140000 nM.

As to `O=C(NC1CCN(CC(F)(F)F)CC1)c1ccc(-c2cc[nH]c(=O)c2)nc1`, the IC50 in data set [1] came to 70 nM. For the same molecule, in data set [2], the Kd was 200 nM.

Turning to `O=C(NC1CCN(CC(F)(F)F)CC1)c1ccc(-c2cccc(F)c2)nc1`, the half-maximal inhibitory concentration (IC50) in data set [1] is 200 nM. Moreover, the EC50 in data set [3] came to 35 nM. The concentration in solution in data set [4] (solubility) was 2.6 µM (≈ 0.992 µg/mL). Also, the Kd in data set [5] is 20 nM; in data set [2], 9.5 nM.

In the case of `Cn1cncc1CC(=O)Nc1cncc(-c2cccc3[nH]ccc23)c1`, in data set [1], the IC50 is 1200 nM. In data set [2], this molecule had a Kd below 20000 nM.

`CN(C)c1ccc(C(=O)NC2CCN(CC(F)(F)F)CC2)cn1` displayed an equilibrium dissociation constant (Kd) in data set [2] of 14000 nM.

Take `O=C(NC1CCN(CC(F)(F)F)CC1)c1ccc(N2CCCCC2)nc1`: the IC50 in data set [1] was 48 nM. This molecule also came in with a Kd in data set [2] below 100 nM.

Consider `O=C(NC1CCN(CC(F)(F)F)CC1)c1ccc(-c2cccc(=O)[nH]2)nc1`, for which the IC50 in data set [1] is 71 nM. Also, the Kd in data set [2] was 400 nM.

For the molecule `O=C(Cn1cnnn1)Nc1cncc(-c2cccc3[nH]ccc23)c1`, the IC50 in data set [1] was found to be 43 nM. The affinity in data set [2], expressed as Kd, was 200 nM.

In data set [2], `COc1cc(-c2ccc(C(=O)NC3CCN(CC(F)(F)F)CC3)cn2)ccn1` returned a Kd of 2000 nM.

In the case of `O=C(CCc1cccnc1)Nc1cncc(-c2cccc3[nH]ccc23)c1`, the IC50 in data set [1] was 26 nM. This molecule came in with a Kd in data set [2] of 50 nM.

`O=C(NC1CCN(CC(F)(F)F)CC1)c1ccc(N2CCCC2)nc1`: in data set [1], the IC50 was 230 nM. Moreover, binding in data set [2] was put at a Kd of 200 nM.

Turning to `O=C(NC1CCN(CC(F)(F)F)CC1)c1ccc(N2CCOCC2)nc1`, the IC50 in data set [1] came to 320 nM. The molecule also gave a Kd in data set [2] of 400 nM.

Turning to `O=C1CC[C@@H](C(=O)Nc2cncc(-c3cccc4[nH]ccc34)c2)N1`, the IC50 in data set [1] was 35 nM. The same molecule returned a Kd in data set [2] of 300 nM.

In the case of `CC(C)(O)c1nc(-c2ccc(CNC(=O)c3cnc(-c4ccccn4)nc3)cc2)no1`, the IC50 in data set [1] stood at 70 nM. For the same molecule, the EC50 in data set [3] was determined as 74 nM. Further, the figures for the Kd in data set [5] and in data set [2] were 35 nM and 23 nM, respectively.

As to `O=C(NC1CCN(CC(F)(F)F)CC1)c1ccc(N2CCNCC2)nc1`, binding in data set [2] was put at a Kd of 13000 nM. This lies in the double-digit micromolar range.

Regarding `O=C1CN(c2ccc(C(=O)NC3CCN(CC(F)(F)F)CC3)cn2)CCN1`, the IC50 in data set [1] came to 590 nM. The molecule also showed a Kd in data set [2] of 1000 nM.

With `O=C(CCN1CCCCC1)Nc1cncc(-c2cccc3[nH]ccc23)c1`, the IC50 in data set [1] came out at 130 nM. Also, in data set [2], the equilibrium dissociation constant (Kd) stood at 1000 nM.

Regarding `COCCCNC(=O)c1nc(-c2cccc3[nH]ccc23)no1`, the IC50 is 170 nM in data set [1] and 2900 nM in data set [6]. Further, in data set [4], the concentration in solution (solubility) was 77 µM (≈ 23.1 µg/mL). The molecule further registered a Kd in data set [2] of 650 nM.

In the case of `CN(C)CCC(=O)Nc1cncc(-c2cccc3[nH]ccc23)c1`, the IC50 is 300 nM in data set [1] and 460 nM in data set [6]. In addition, the EC50 in data set [3] was determined as 350 nM. Moreover, the concentration in solution in data set [4] (solubility) was 95 µM (≈ 29.3 µg/mL). In addition, the Kd amounted to 210 nM in data set [5] and 340 nM in data set [2].

On to `O=C(NC1CCN(CC(F)(F)F)CC1)c1ccc(-c2ccc(=O)[nH]c2)nc1`, for which the dissociation constant (Kd) in data set [2] turned out to be 10000 nM.
